Each block holds one molecule with its values, some of them ahead of it. The source made the active and inactive calls. The rule behind the calls is not given here.
How the values were obtained:
[1] = Binding affinity to Triton-X 100 assessed as peak intensity loss at 150 uM by 1H-NMR spectra analysis
[2] = Binding affinity to Triton-X 100 assessed as change in chemical shift at 150 uM by 1H-NMR spectra analysis
[3] = Binding affinity to Triton-X 100 assessed as line broadening at 150 uM by 1H-NMR spectra analysis
[4] = Binding affinity to Triton-X 100 assessed as line broadening at 150 uM by 1H-NMR analysis
[5] = Binding affinity to Triton-X 100 assessed as change in chemical shift at 100 uM by 1H-NMR spectra analysis
[6] = Binding affinity to Triton-X 100 assessed as intra-molecular cross relaxation at 500 uM by NOESY spectra analysis
Procedure, shortened: (§1)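 2D NOESY and ROESY of 100 μM ESI with 0.025% Triton X-100 or 500 μM ESI with 0.05% Triton X-100; 2K × 512 complex points, 12 ppm spectral width centred at 4.7 ppm, intra- and intermolecular cross-peaks mapped.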

[7] = Binding affinity to Triton-X 100 assessed as peak size of aggregate at 1:2 ratio of Triton-X 100 to compound by dynamic light scattering analysis
Procedure, shortened: (§2)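 Dynamic light scattering in NMR buffer, samples filtered through 0.22 μm and centrifuged 5 min at 13 500 rpm before measurement. Autocorrelation accumulated 150 s at a 173° scattering angle, in replicates of 3–5, with water viscosity used in analysis; intensity or volume size distributions reported.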

[8] = Binding affinity to Triton-X 100 assessed as peak size of aggregate at 1:1 ratio of Triton-X 100 to compound by dynamic light scattering analysis; procedure, shortened: as §2
[9] = Binding affinity to Triton-X 100 at 500 uM measured after 14 hrs by NOESY spectra analysis; procedure, shortened: as §1
[10] = Binding affinity to Triton-X 100 assessed as inter-molecular cross relaxation at 500 uM by NOESY spectra analysis; procedure, shortened: as §1
[11] = Binding affinity to Triton-X 100 assessed as inter-molecular saturation transfer at 500 uM at 8.61 ppm by STD spectra analysis
Procedure, shortened: (§3)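 STD NMR, saturation by a train of 40 Gaussian pulses of 50 ms each; selective on-resonance irradiation at the stated ppm (TX at 7.48 ppm), off-resonance at 30 ppm, interleaved and subtracted by phase cycling. 32K points, 16 ppm width centred at 4.7 ppm, 256 scans, 16 dummy scans, 0.1 s recycle delay (~15 min); 3 Hz exponential line broadening.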

[12] = Binding affinity to Triton-X 100 assessed as intra-molecular saturation transfer at 500 uM at 8.61 ppm by STD spectra analysis; procedure, shortened: as §3
[13] = Binding affinity to Triton-X 100 assessed as compound-complex formation at 500 uM by NOESY spectra analysis; procedure, shortened: as §1
[14] = Aggregation property of the compound in NMR buffer assessed as aggregate size at 500 uM by dynamic light scattering analysis; assay type: physicochemical; procedure, shortened: as §2
[15] = Aggregation property of the compound in NMR buffer assessed as diameter of aggregate at 500 uM by dynamic light scattering analysis; assay type: physicochemical; procedure, shortened: as §2
[16] = Aggregation property of the compound in NMR buffer assessed as amorphous morphology at 200 uM by uranyl acetate staining-based transmission electron microscopic analysis; assay type: physicochemical
[17] = Aggregation property of the compound assessed as shift in peak width by 1H-NMR analysis; assay type: physicochemical
Procedure, shortened: (§4)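 Line widths, chemical shifts and peak intensities tracked; CAC taken as the concentration where intensities deviate from linear dependence, or, for line width, the minimal concentration that increases peak width.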

[18] = Aggregation property of the compound assessed as change in chemical shift by 1H-NMR analysis; assay type: physicochemical; procedure, shortened: as §4
[19] = Aggregation property of the compound assessed as change in peak intensity by measuring concentration at which peak intensities deviated from the linear correlation by 1H-NMR analysis; assay type: physicochemical; procedure, shortened: as §4
[20] = Aggregation property of the compound assessed as change in saturation transfer at 100 uM irradiated at 8.61 ppm by STD NMR spectra analysis; assay type: physicochemical; procedure, shortened: as §3
[21] = biological target: T1, Albumin (Homo sapiens, UniProt P02768); assay: Binding affinity to human serum albumin assessed as line broadening at 200 uM by 1D 1H NMR analysis
T1 sequence (P02768 whole entry): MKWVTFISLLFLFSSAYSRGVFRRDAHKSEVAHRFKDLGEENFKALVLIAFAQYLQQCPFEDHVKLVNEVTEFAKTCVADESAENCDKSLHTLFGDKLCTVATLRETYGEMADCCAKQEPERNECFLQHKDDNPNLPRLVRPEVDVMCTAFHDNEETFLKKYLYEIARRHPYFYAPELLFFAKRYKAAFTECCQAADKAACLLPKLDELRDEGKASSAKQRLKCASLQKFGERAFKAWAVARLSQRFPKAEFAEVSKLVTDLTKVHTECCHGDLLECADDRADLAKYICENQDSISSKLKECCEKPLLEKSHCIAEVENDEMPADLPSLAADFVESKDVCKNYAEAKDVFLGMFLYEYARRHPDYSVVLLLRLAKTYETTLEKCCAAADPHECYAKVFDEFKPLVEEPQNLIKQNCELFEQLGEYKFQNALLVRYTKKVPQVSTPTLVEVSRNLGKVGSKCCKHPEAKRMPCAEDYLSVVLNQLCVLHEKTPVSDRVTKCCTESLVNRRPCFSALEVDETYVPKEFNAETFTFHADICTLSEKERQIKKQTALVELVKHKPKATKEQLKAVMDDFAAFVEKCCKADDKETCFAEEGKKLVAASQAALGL

[22] = biological target: T1, Albumin; assay: Displacement of [13C]oleic acid from human serum albumin by CH-HSQC spectra analysis
Procedure, shortened: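 Fatty-acid-free recombinant HSA at 250 μM in sodium phosphate buffer (20 mM NaPO4, pH 7.6, 50 mM NaCl, D2O), 37 °C for 30 min. 13C-oleic acid (100 mM stock in DMSO-d6, warmed to 50 °C for 10 min) added to 1.5 mM, then 2 h at 37 °C. CH-HSQC at 298 K; loss of site-specific cross-peaks A–H scored.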

[23] = biological target: T1, Albumin; assay: Displacement of dansylated arginine from human serum albumin at <150 uM by fluorescence assay
Procedure, shortened: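 Competition of ligand against 100 μM dansyl-arginine (Sudlow site 1, 1:1 stoichiometry) bound to 2.5 μM HSA. Excitation 370 nm, emission 460 nm. Apparent Kd fitted by Wang's method using least squares, assuming no other ligand sites on HSA, so treated as a maximum apparent value.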

[24] = biological target: T1, Albumin; assay: Displacement of dansylated phenylalanine from human serum albumin at <150 uM by fluorescence assay
Procedure, shortened: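 Competition of ligand against 100 μM dansyl-phenylalanine (binds Sudlow sites 1 and 2) bound to 2.5 μM HSA. Excitation 370 nm, emission 480 nm. Fractional saturation modelled with two sites, free HSA assumed negligible; least-squares fit with no further ESI sites, giving maximum apparent dissociation constants.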

[25] = biological target: T1, Albumin; assay: Displacement of ANS from human serum albumin at <150 uM by fluorescence assay
Procedure, shortened: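 Fluorescence competition: 2.5 μM HSA with 5 or 100 μM ANS, ligand added over a concentration range. Excitation 360 nm; emission read at 460 and 480 nm to check for blue shift. Signal normalized between ANS alone (minimum) and HSA:ANS (maximum).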

[26] = Aggregation property of the compound in NMR buffer at 50 to 250 uM by surface plasmon resonance analysis; assay type: physicochemical
Procedure, shortened: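 SPR on a nonfunctionalized gold nanoparticle sensor; samples in NMR buffer with DMSO at 1.25%, injected at 33 μL/min alongside matched DMSO controls (with HSA where present, 25 μM), in duplicate. Surface regenerated only after HSA-containing injections.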

[27] = biological target: T1, Albumin; assay: Binding affinity to human serum albumin assessed as inhibition of compound aggregation at 500 uM by dynamic light scattering analysis; procedure, shortened: as §2
[28] = biological target: T2, Rap guanine nucleotide exchange factor 3 (Homo sapiens, UniProt O95398); assay: Binding affinity to human EPAC1 cAMP binding domain (149 to 318 residues) by [15N-1H]HSQC spectroscopic analysis
T2 sequence (O95398 whole entry): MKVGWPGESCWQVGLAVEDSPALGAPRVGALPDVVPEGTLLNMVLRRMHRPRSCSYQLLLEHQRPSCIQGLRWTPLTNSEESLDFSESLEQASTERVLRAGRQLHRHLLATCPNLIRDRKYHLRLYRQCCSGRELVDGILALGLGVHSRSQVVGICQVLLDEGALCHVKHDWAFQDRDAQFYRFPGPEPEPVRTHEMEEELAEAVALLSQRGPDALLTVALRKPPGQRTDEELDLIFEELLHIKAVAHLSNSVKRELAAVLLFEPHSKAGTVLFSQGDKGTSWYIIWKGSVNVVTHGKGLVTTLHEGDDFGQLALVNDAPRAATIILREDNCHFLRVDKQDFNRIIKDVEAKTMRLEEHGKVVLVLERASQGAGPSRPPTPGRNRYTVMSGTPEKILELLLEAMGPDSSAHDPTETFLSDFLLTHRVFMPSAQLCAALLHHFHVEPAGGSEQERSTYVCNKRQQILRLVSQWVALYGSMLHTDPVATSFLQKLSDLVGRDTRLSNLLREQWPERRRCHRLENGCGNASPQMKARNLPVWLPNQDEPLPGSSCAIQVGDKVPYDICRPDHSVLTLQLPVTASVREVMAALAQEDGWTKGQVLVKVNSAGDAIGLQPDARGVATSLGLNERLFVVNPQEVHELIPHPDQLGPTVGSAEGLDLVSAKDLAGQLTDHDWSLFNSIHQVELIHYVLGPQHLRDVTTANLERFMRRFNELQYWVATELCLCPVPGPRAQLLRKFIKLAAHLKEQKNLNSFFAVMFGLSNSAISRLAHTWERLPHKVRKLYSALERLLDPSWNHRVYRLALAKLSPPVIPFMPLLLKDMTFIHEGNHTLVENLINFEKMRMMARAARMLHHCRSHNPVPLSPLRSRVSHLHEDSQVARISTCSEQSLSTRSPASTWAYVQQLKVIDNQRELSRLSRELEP

[29] = biological target: T2, Rap guanine nucleotide exchange factor 3; assay: Binding affinity to human EPAC1 cAMP binding domain (149 to 318 residues) in presence of human serum albumin by [15N-1H]HSQC spectroscopic analysis; conditions: read-out: Kd(app)
Procedure, shortened: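 100 μM human EPAC1 CBD (149–318) in NMR buffer (Tris pH 7.6) was titrated with inhibitor in the presence of globulin- and fatty-acid-free human serum albumin at stated stoichiometric ratios. Chemical shift differences and peak intensities normalised to ligand-free sample (I/I0, averaged over residues) were tracked. Errors came from propagated signal-to-noise.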

SMILES: Clc1ccccc1C(c1ccccc1)(c1ccccc1)n1ccnc1
Activity [1]: Active | Activity [2]: Active | Activity [3]: Active

SMILES: O=S(=O)(O)c1cccc2cccc(Nc3ccccc3)c12
Activity [2]: Active | Activity [3]: Active

SMILES: Clc1ccc(COC(Cn2ccnc2)c2ccc(Cl)cc2Cl)c(Cl)c1 (stereo not given)
Activity [1]: Active | Activity [2]: Active | Activity [3]: Active | Activity [4]: Active

SMILES: O=C(OCc1ccccc1)c1ccccc1
Activity [1]: Active | Activity [2]: Active | Activity [3]: Active

SMILES: Nc1nnc(-c2cccc(Cl)c2Cl)c(N)n1
Activity [2]: inactive | Activity [3]: inactive

SMILES: COC(=O)C1=C(C)NC(C)=C(C(=O)OCCN(C)Cc2ccccc2)C1c1cccc([N+](=O)[O-])c1 (stereo not given)
Activity [1]: Active | Activity [2]: Active | Activity [3]: Active

More lines, main results first:

Activity [5]: 0.02 ppm
SMILES: C[C@@H]1CCc2c(cc(Br)c(F)c2Br)N1C=O (stereo in doubt; trans)

Activity [5]: < 0.34 ppm
SMILES: C[C@@H]1CCc2c(cc(Br)c(F)c2Br)N1C=O (stereo in doubt; cis)

Activity [2]: Active | Activity [3]: Active
SMILES: O=C(O)c1cc(-c2ccc(F)cc2F)ccc1O

Activity [7]: 70 nm | Activity [8]: 10 nm | Activity [11]: Active | Activity [12]: Active
SMILES: C[C@@H]1CCc2c(cc(Br)c(F)c2Br)N1C=O [listing 1 of 2 here]
Activity [6]: Active | Activity [9]: inactive | Activity [10]: Active | Activity [13]: Active

Activity [14]: 90 to 600 nm | Activity [15]: 250 nm | Activity [16]: Active | Activity [17]: Not Active | Activity [18]: Not Active | Activity [19]: 150 µM | Activity [20]: Not Active | Activity [21]: Active | Activity [22]: Active | Activity [23]: Not Active | Activity [24]: Not Active | Activity [25]: Not Active | Activity [26]: Not Active | inhibition (INH) [27]: Active | Kd [28]: 124 to 184 µM | Kd [29]: 757 to 1980 µM
SMILES: C[C@@H]1CCc2c(cc(Br)c(F)c2Br)N1C=O [listing 2 of 2 here]

From ChEMBL document CHEMBL4396878, “Mechanisms of Specific versus Nonspecific Interactions of Aggregation-Prone Inhibitors and Attenuators” (J Med Chem, 2019)
